pEC50: −log10 of the molar value. Where a name gives a salt, the structure may show the parent alone. A value given as a limit tells only on which side of the number the result lay.

Here are results for 35 molecules from ChEMBL document CHEMBL3632598, “Stereospecific inhibition of nitric oxide production in macrophage cells by flavanonols: Synthesis and the structure-activity relationship” (Bioorg Med Chem, 2015).

Data set [1] can be described thus: Antioxidant activity assessed as DPPH radical scavenging activity after 30 mins by spectrophotometry. Format: physicochemical. On the technique in general: The DPPH test is a chemical assay of radical scavenging.
Data set [2] concerns RAW264.7. Put plainly: Antiinflammatory activity in mouse RAW264.7 cells assessed as inhibition of LPS-induced nitric oxide production at 100 uM pre-incubated for 2 hrs before LPS stimulation for 16 hrs by Griess method. Format: functional. Summed up: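 RAW 264.7 cells (1.6 × 10^6 cells/mL) in F-12 Ham medium with 10% FBS, glutamate and penicillin-streptomycin. Compounds were given as DMSO stock diluted 1:100 in medium, final 100 µM, and concentration was checked by UV absorbance. After 2 h at 37 °C, LPS was added to a final 100 ng/mL and cells were incubated 16 h. Aminoguanidine was the positive control; mean ± S.D., n = 3.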

Data set [3] concerns RAW264.7. Put plainly: Cytotoxicity against mouse RAW264.7 cells assessed as cell viability at 100 uM pre-incubated for 2 hrs before LPS stimulation for 16 hrs followed by 4 hrs incubation by alamar blue assay. The settings on record: raw264.7, 100 µM. The class given is cell-based. Put shortly:
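Viability was read on the RAW 264.7 cells left after supernatant removal in the LPS/NO assay (100 µM compound, 2 h pre-incubation, LPS 100 ng/mL for 16 h). AlamarBlue was added and plates were incubated 4 h at 37 °C. Absorbance was read at 570 nm (reference 655 nm).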
(The colour change of resazurin is a common sign of viable cells or microbes.)

For orientation: pEC50 means the EC50 on a negative log10 scale, so that one unit is a factor of ten. Broadly, the inhibition is the drop in the measured response relative to a control, in per cent. On to `O=C1c2c(O)cc(O)cc2O[C@@H](c2ccc(O)cc2)[C@@H]1O`, for which the pEC50 in data set [1] is under 4.00. For the same molecule, the inhibition at 100 µM with RAW264.7 [2] was under 10%.
On the same counts, the results for `O=C1c2c(O)cc(O)cc2O[C@@H](c2ccc(O)c(O)c2)[C@@H]1O` are 4.90 and under 10%.
Consider `O=C(O)c1cc(O)c(O)c(O)c1`, for which the pEC50 in data set [1] was 5.00.
As to `O=C1c2c(O)cc(O)cc2O[C@@H](c2ccccc2)[C@@H]1O`, the pEC50 in data set [1] was under 4.00. In addition, the inhibition at 100 µM in the data set on RAW264.7 [2] was under 10%.
Take `O=C1c2c(O)cc(O)cc2O[C@H](c2ccccc2O)[C@H]1O`: the pEC50 in data set [1] is under 4.00. Further, in the data set on RAW264.7 [3], the Activity result was “Non-toxic”. In addition, the inhibition at 100 µM in the data set with RAW264.7 [2] was determined as 40%.
Take `O=C1c2c(O)cc(O)cc2O[C@@H](c2ccccc2O)[C@@H]1O`: in data set [1], the pEC50 is under 4.00. The Activity result in the data set with RAW264.7 [3] was “Non-toxic”. For the same molecule, the inhibition at 100 µM in the data set on RAW264.7 [2] is under 15%.
Taken in the same sequence, the figures for `O=C1c2c(O)cc(O)cc2O[C@H](c2cccc(O)c2)[C@H]1O` were under 4.00, “Non-toxic” and 35%.
On the same counts, the results for `O=C1c2c(O)cc(O)cc2O[C@@H](c2cccc(O)c2)[C@@H]1O` are under 4.00, “Non-toxic” and under 15%.
Taken in the same sequence, the figures for `O=C1c2c(O)cc(O)cc2O[C@H](c2cccc(O)c2O)[C@H]1O` were 4.90, “Non-toxic” and 70%.
Turning to `O=C1c2c(O)cc(O)cc2O[C@@H](c2cccc(O)c2O)[C@@H]1O`, the negative logarithm of the EC50 (pEC50) in data set [1] was 4.88. Moreover, the Activity result in the data set on RAW264.7 [3] is “Non-toxic”. Besides, in the data set with RAW264.7 [2], the inhibition at 100 µM stood at 45%.
Regarding `O=C1c2c(O)cc(O)cc2O[C@@H](c2ccc(O)cc2O)[C@@H]1O`, the negative-log EC50 (pEC50) in data set [1] was under 4.00. The inhibition at 100 µM in the data set with RAW264.7 [2] was under 10%.
`O=C1c2c(O)cc(O)cc2O[C@H](c2cc(O)ccc2O)[C@H]1O`: the pEC50 in data set [1] is 4.61. For the same molecule, in the data set with RAW264.7 [3], the Activity result is “Non-toxic”. The inhibition at 100 µM in the data set on RAW264.7 [2] was found to be 30%.
Taken in the same sequence, the figures for `O=C1c2c(O)cc(O)cc2O[C@@H](c2cc(O)ccc2O)[C@@H]1O` were 4.60, “Non-toxic” and under 15%.
With `O=C1c2c(O)cc(O)cc2O[C@H](c2cc(O)cc(O)c2)[C@H]1O`, the pEC50 in data set [1] was under 4.00. Also, the inhibition at 100 µM with RAW264.7 [2] was under 10%.
On the same counts, the results for `O=C1c2c(O)cc(O)cc2O[C@@H](c2cc(O)cc(O)c2)[C@@H]1O` are under 4.00 and under 10%.
On the same counts, the results for `COc1cccc([C@H]2Oc3cc(O)cc(O)c3C(=O)[C@@H]2O)c1` are under 4.00 and under 10%.
On the same counts, the results for `COc1cccc([C@@H]2Oc3cc(O)cc(O)c3C(=O)[C@H]2O)c1` are under 4.00 and under 10%.
Consider `COc1ccc([C@@H]2Oc3cc(O)cc(O)c3C(=O)[C@H]2O)cc1`, for which, in data set [1], the negative-log EC50 (pEC50) is under 4.00. Further, in the data set on RAW264.7 [2], the inhibition at 100 µM was under 10%.
`COc1cccc([C@H]2Oc3cc(O)cc(O)c3C(=O)[C@@H]2O)c1OC`: the pEC50 in data set [1] is under 4.00. For the same molecule, in the data set with RAW264.7 [2], the inhibition at 100 µM was under 10%.
On the same counts, the results for `COc1cccc([C@@H]2Oc3cc(O)cc(O)c3C(=O)[C@H]2O)c1OC` are under 4.00 and under 10%.
Taken in the same sequence, the figures for `COc1ccc([C@H]2Oc3cc(O)cc(O)c3C(=O)[C@@H]2O)c(OC)c1` were under 4.00 and under 10%.
On the same counts, the results for `COc1ccc([C@@H]2Oc3cc(O)cc(O)c3C(=O)[C@H]2O)c(OC)c1` are under 4.00 and under 10%.
Take `COc1ccc(OC)c([C@H]2Oc3cc(O)cc(O)c3C(=O)[C@@H]2O)c1`: the negative-log EC50 (pEC50) in data set [1] was under 4.00. Besides, in the data set on RAW264.7 [2], the inhibition at 100 µM is under 10%.
For the molecule `COc1ccc(OC)c([C@@H]2Oc3cc(O)cc(O)c3C(=O)[C@H]2O)c1`, the pEC50 in data set [1] was under 4.00. The inhibition at 100 µM in the data set with RAW264.7 [2] is under 10%.
Taken in the same sequence, the figures for `COc1cc(OC)cc([C@H]2Oc3cc(O)cc(O)c3C(=O)[C@@H]2O)c1` were under 4.00 and under 10%.
Taken in the same sequence, the figures for `COc1cc(OC)cc([C@@H]2Oc3cc(O)cc(O)c3C(=O)[C@H]2O)c1` were under 4.00 and under 10%.
On the same counts, the results for `COc1ccc([C@H]2Oc3cc(O)cc(O)c3C(=O)[C@@H]2O)cc1` are under 4.00 and under 10%.
As to `COc1ccccc1C1Oc2cc(O)cc(O)c2C(=O)C1O` (racemic), the pEC50 in data set [1] is under 4.00. Further, in the data set on RAW264.7 [2], the inhibition at 100 µM was under 10%.
In the case of `COc1cccc(OC)c1C1Oc2cc(O)cc(O)c2C(=O)C1O` (racemic), in data set [1], the pEC50 was under 4.00. The inhibition at 100 µM in the data set with RAW264.7 [2] is under 10%.
On the same counts, the results for `COc1ccc(C2Oc3cc(O)cc(O)c3C(=O)C2O)cc1OC` (racemic) are under 4.00 and under 10%.
Taken in the same sequence, the figures for `O=C1c2c(O)cc(O)cc2O[C@H](c2ccc(O)c(O)c2)[C@H]1O` [(+)-TAXIFOLIN] were 4.86 and under 10%.
Regarding `O=C1c2c(O)cc(O)cc2O[C@H](c2ccc(O)cc2)[C@H]1O` [DIHYDROKAEMPFEROL], the pEC50 in data set [1] is under 4.00. In addition, in the data set with RAW264.7 [2], the inhibition at 100 µM was under 10%.
On the same counts, the results for `O=C1c2c(O)cc(O)cc2O[C@H](c2ccc(O)cc2O)[C@H]1O` [DIHYDROMORIN] are under 4.00 and under 10%.
On to `N=C(N)NN` [PIMAGEDINE HYDROCHLORIDE], for which the inhibition at 100 µM with RAW264.7 [2] was 72%.
With `O=C1c2c(O)cc(O)cc2O[C@H](c2ccccc2)[C@H]1O` [PINOBAKSIN], the pEC50 in data set [1] was under 4.00. The inhibition at 100 µM in the data set on RAW264.7 [2] was under 10%.
